Reference: ChEMBL document CHEMBL3864121, “Development of ebsulfur analogues as potent antibacterials against methicillin-resistant Staphylococcus aureus” (Bioorg Med Chem, 2016)
Values after ≈ are worked out from the molar mass of the structure shown. Active and inactive are the calls of the source. The rule behind the calls is not given here.

What was measured:
Format in all cases: functional
[1] = tested on: Staphylococcus aureus; experiment: Antibacterial activity against methicillin-resistant Staphylococcus aureus USA100 measured after overnight incubation by broth double-dilution method
In short: (§1)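 MIC by broth double-dilution in liquid Mueller-Hinton medium. Values are reported in µg/mL.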

[2] = tested on: Staphylococcus aureus; experiment: Antibacterial activity against methicillin-resistant Staphylococcus aureus S17 measured after overnight incubation by broth double-dilution method; in short: as §1
[3] = tested on: Staphylococcus aureus; experiment: Antibacterial activity against methicillin-resistant Staphylococcus aureus S22 using 1 10^6CFU/ml measured after overnight incubation by broth double-dilution method
[4] = tested on: Enterococcus faecalis; experiment: Antibacterial activity against Enterococcus faecalis ATCC 29212 measured after overnight incubation by broth double-dilution method
In short: (§2)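 MIC by broth double-dilution in Mueller-Hinton medium. Re-testing at the time-kill inoculum used 1×10^6 CFU/mL.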

[5] = tested on: Staphylococcus epidermidis; experiment: Antibacterial activity against Staphylococcus epidermidis ATCC 35984 measured after overnight incubation by broth double-dilution method; details: RP62A; in short: as §2
[6] = tested on: Staphylococcus aureus; experiment: Antibacterial activity against methicillin-sensitive Staphylococcus aureus ATCC 6538 measured after overnight incubation by broth double-dilution method; in short: as §1
[7] = tested on: Staphylococcus aureus; experiment: Antibacterial activity against methicillin-resistant Staphylococcus aureus C2 measured after overnight incubation by broth double-dilution method; in short: as §1
[8] = tested on: Staphylococcus aureus; experiment: Antibacterial activity against methicillin-resistant Staphylococcus aureus C7 measured after overnight incubation by broth double-dilution method; in short: as §1
[9] = tested on: Staphylococcus aureus; experiment: Antibacterial activity against methicillin-resistant Staphylococcus aureus G12 measured after overnight incubation by broth double-dilution method; in short: as §1
[10] = tested on: Staphylococcus aureus; experiment: Antibacterial activity against methicillin-resistant Staphylococcus aureus S14 measured after overnight incubation by broth double-dilution method; in short: as §1
[11] = tested on: Staphylococcus aureus; experiment: Antibacterial activity against methicillin-resistant Staphylococcus aureus G6 measured after overnight incubation by broth double-dilution method; in short: as §1
[12] = tested on: Staphylococcus aureus; experiment: Antibacterial activity against methicillin-resistant Staphylococcus aureus C14 measured after overnight incubation by broth double-dilution method; in short: as §1
[13] = tested on: Staphylococcus aureus; experiment: Antibacterial activity against methicillin-resistant Staphylococcus aureus G14 measured after overnight incubation by broth double-dilution method; in short: as §1
[14] = tested on: Staphylococcus aureus; experiment: Antibacterial activity against methicillin-resistant Staphylococcus aureus C16 measured after overnight incubation by broth double-dilution method; in short: as §1
[15] = tested on: Enterococcus faecium; experiment: Antibacterial activity against Enterococcus faecium BM4105-RF measured after overnight incubation by broth double-dilution method; in short: as §1
[16] = tested on: Staphylococcus aureus; experiment: Antibacterial activity against methicillin-resistant Staphylococcus aureus NRS77 measured after overnight incubation by broth double-dilution method; in short: as §1
[17] = tested on: Staphylococcus aureus; experiment: Antibacterial activity against methicillin-resistant Staphylococcus aureus USA300 measured after overnight incubation by broth double-dilution method; in short: as §1
[18] = tested on: Staphylococcus aureus; experiment: Antibacterial activity against methicillin-resistant Staphylococcus aureus G1 measured after overnight incubation by broth double-dilution method; in short: as §1
[19] = tested on: Mycolicibacterium smegmatis; experiment: Antibacterial activity against Mycobacterium smegmatis MC2-155 measured after overnight incubation by broth double-dilution method; details: str. MC2 155; in short: as §1
[20] = tested on: Staphylococcus aureus; experiment: Antibacterial activity against methicillin-resistant Staphylococcus aureus NRS51 measured after overnight incubation by broth double-dilution method; in short: as §1
[21] = tested on: Enterococcus faecalis; experiment: Antibacterial activity against Enterococcus faecalis ATCC 49533 measured after overnight incubation by broth double-dilution method; in short: as §2
[22] = tested on: Staphylococcus aureus; experiment: Antibacterial activity against methicillin-resistant Staphylococcus aureus S24 measured after overnight incubation by broth double-dilution method; in short: as §1
[23] = tested on: Staphylococcus aureus; experiment: Antibacterial activity against methicillin-resistant Staphylococcus aureus USA600 measured after overnight incubation by broth double-dilution method; in short: as §1
[24] = tested on: Staphylococcus aureus; experiment: Antibacterial activity against methicillin-sensitive Staphylococcus aureus ATCC 25923 measured after overnight incubation by broth double-dilution method; in short: as §1
[25] = tested on: Staphylococcus aureus; experiment: Antibacterial activity against methicillin-resistant Staphylococcus aureus NRS4 measured after overnight incubation by broth double-dilution method; in short: as §1
[26] = tested on: Enterococcus; experiment: Antibacterial activity against Vancomycin-resistant Enterococcus measured after overnight incubation by broth double-dilution method; in short: as §1
[27] = tested on: Staphylococcus aureus; experiment: Antibacterial activity against methicillin-resistant Staphylococcus aureus C19 measured after overnight incubation by broth double-dilution method; in short: as §1
[28] = tested on: Staphylococcus aureus; experiment: Antibacterial activity against methicillin-resistant Staphylococcus aureus 2 measured after overnight incubation by broth double-dilution method; in short: as §1
[29] = tested on: Listeria monocytogenes; experiment: Antibacterial activity against Listeria monocytogenes ATCC 19115 measured after overnight incubation by broth double-dilution method; in short: as §2
[30] = tested on: Staphylococcus aureus; experiment: Antibacterial activity against methicillin-resistant Staphylococcus aureus 1 measured after overnight incubation by broth double-dilution method; in short: as §1
[31] = tested on: Staphylococcus aureus; experiment: Antibacterial activity against methicillin-resistant Staphylococcus aureus BRS3 measured after overnight incubation by broth double-dilution method; in short: as §1
[32] = tested on: Staphylococcus aureus; experiment: Antibacterial activity against methicillin-resistant Staphylococcus aureus S22 measured after overnight incubation by broth double-dilution method; in short: as §1
[33] = tested on: Staphylococcus aureus; experiment: Antibacterial activity against methicillin-sensitive Staphylococcus aureus ATCC 29213 measured after overnight incubation by broth double-dilution method; in short: as §1
[34] = tested on: Staphylococcus aureus; experiment: Antibacterial activity against methicillin-resistant Staphylococcus aureus ATCC 33591 measured after overnight incubation by broth double-dilution method; in short: as §1
[35] = tested on: Staphylococcus aureus; experiment: Antibacterial activity against methicillin-resistant Staphylococcus aureus USA200 measured after overnight incubation by broth double-dilution method; in short: as §1
[36] = tested on: Staphylococcus aureus; experiment: Antibacterial activity against methicillin-resistant Staphylococcus aureus C1 measured after overnight incubation by broth double-dilution method; in short: as §1

| SMILES | MIC [1] | MIC [2] | MIC [4] | MIC [5] | MIC [6] | MIC [7] | MIC [8] | MIC [9] | MIC [10] | MIC [11] | MIC [12] | MIC [13] | MIC [14] | MIC [15] | MIC [16] | MIC [17] | MIC [18] | MIC [19] | MIC [20] | MIC [21] | further results |
| --- | --- | --- | --- | --- | --- | --- | --- | --- | --- | --- | --- | --- | --- | --- | --- | --- | --- | --- | --- | --- | --- |
| O=c1c2ccccc2sn1-c1cccc(Br)c1 | 3.9 µg/mL (≈ 12.7 µM) | 3.9 µg/mL (≈ 12.7 µM) | 15.6 µg/mL (≈ 50.9 µM) | 3.9 µg/mL (≈ 12.7 µM) | 7.8 µg/mL (≈ 25.5 µM) | 3.9 µg/mL (≈ 12.7 µM) | 3.9 µg/mL (≈ 12.7 µM) | 7.8 µg/mL (≈ 25.5 µM) | 0.5 µg/mL (≈ 1.63 µM) | 3.9 µg/mL (≈ 12.7 µM) | 7.8 µg/mL (≈ 25.5 µM) | 7.8 µg/mL (≈ 25.5 µM) | 3.9 µg/mL (≈ 12.7 µM) | 15.6 µg/mL (≈ 50.9 µM) | 3.9 µg/mL (≈ 12.7 µM) | 3.9 µg/mL (≈ 12.7 µM) | 3.9 µg/mL (≈ 12.7 µM) | 3.9 µg/mL (≈ 12.7 µM) | 3.9 µg/mL (≈ 12.7 µM) | > 125 µg/mL | Activity [3]: Active; MIC [22]: 3.9 µg/mL (≈ 12.7 µM); MIC [23]: 7.8 µg/mL (≈ 25.5 µM); MIC [24]: 7.8 µg/mL (≈ 25.5 µM); MIC [25]: 7.8 µg/mL (≈ 25.5 µM); MIC [26]: 7.8 µg/mL (≈ 25.5 µM); MIC [27]: 3.9 µg/mL (≈ 12.7 µM); MIC [28]: 3.9 µg/mL (≈ 12.7 µM); MIC [29]: 3.9 µg/mL (≈ 12.7 µM); MIC [30]: 7.8 µg/mL (≈ 25.5 µM); MIC [31]: 7.8 µg/mL (≈ 25.5 µM); MIC [32]: > 125 µg/mL; MIC [33]: 3.9 µg/mL (≈ 12.7 µM); MIC [34]: 2 µg/mL (≈ 6.53 µM); MIC [35]: 7.8 µg/mL (≈ 25.5 µM); MIC [36]: 3.9 µg/mL (≈ 12.7 µM) |
| O=c1c2ccccc2[s+]([O-])n1C1CCCCCCC1 (stereo unspecified) | > 125 µg/mL | > 125 µg/mL | > 125 µg/mL | > 125 µg/mL | > 125 µg/mL | > 125 µg/mL | > 125 µg/mL | > 125 µg/mL | > 125 µg/mL | > 125 µg/mL | > 125 µg/mL | > 125 µg/mL | > 125 µg/mL | > 125 µg/mL | > 125 µg/mL | > 125 µg/mL | > 125 µg/mL | > 125 µg/mL | > 125 µg/mL | > 125 µg/mL | MIC [22]: 125 µg/mL (≈ 451 µM); MIC [23]: > 125 µg/mL; MIC [24]: > 125 µg/mL; MIC [25]: > 125 µg/mL; MIC [26]: > 125 µg/mL; MIC [27]: > 125 µg/mL; MIC [28]: > 125 µg/mL; MIC [29]: > 125 µg/mL; MIC [30]: > 125 µg/mL; MIC [31]: > 125 µg/mL; MIC [32]: > 125 µg/mL; MIC [33]: > 125 µg/mL; MIC [34]: > 125 µg/mL; MIC [35]: > 125 µg/mL; MIC [36]: > 125 µg/mL |
| O=c1c2ccccc2sn1C1CCCCCC1 | 3.9 µg/mL (≈ 15.8 µM) | 1 µg/mL (≈ 4.04 µM) | > 125 µg/mL | 2 µg/mL (≈ 8.09 µM) | 7.8 µg/mL (≈ 31.5 µM) | 2 µg/mL (≈ 8.09 µM) | 3.9 µg/mL (≈ 15.8 µM) | 2 µg/mL (≈ 8.09 µM) | 0.5 µg/mL (≈ 2.02 µM) | 2 µg/mL (≈ 8.09 µM) | 2 µg/mL (≈ 8.09 µM) | 3.9 µg/mL (≈ 15.8 µM) | 3.9 µg/mL (≈ 15.8 µM) | 7.8 µg/mL (≈ 31.5 µM) | 2 µg/mL (≈ 8.09 µM) | 15.6 µg/mL (≈ 63.1 µM) | 0.5 µg/mL (≈ 2.02 µM) | 7.8 µg/mL (≈ 31.5 µM) | 3.9 µg/mL (≈ 15.8 µM) | > 125 µg/mL | MIC [22]: 3.9 µg/mL (≈ 15.8 µM); MIC [23]: 7.8 µg/mL (≈ 31.5 µM); MIC [24]: 3.9 µg/mL (≈ 15.8 µM); MIC [25]: 2 µg/mL (≈ 8.09 µM); MIC [26]: 2 µg/mL (≈ 8.09 µM); MIC [27]: 1 µg/mL (≈ 4.04 µM); MIC [28]: 3.9 µg/mL (≈ 15.8 µM); MIC [29]: 3.9 µg/mL (≈ 15.8 µM); MIC [30]: 2 µg/mL (≈ 8.09 µM); MIC [31]: 2 µg/mL (≈ 8.09 µM); MIC [32]: 3.9 µg/mL (≈ 15.8 µM); MIC [33]: 3.9 µg/mL (≈ 15.8 µM); MIC [34]: 1 µg/mL (≈ 4.04 µM); MIC [35]: 7.8 µg/mL (≈ 31.5 µM); MIC [36]: 2 µg/mL (≈ 8.09 µM) |
| CC(C)Cn1sc2ccccc2c1=O | 7.8 µg/mL (≈ 37.6 µM) | 7.8 µg/mL (≈ 37.6 µM) | 7.8 µg/mL (≈ 37.6 µM) | 7.8 µg/mL (≈ 37.6 µM) | 7.8 µg/mL (≈ 37.6 µM) | 7.8 µg/mL (≈ 37.6 µM) | 7.8 µg/mL (≈ 37.6 µM) | 7.8 µg/mL (≈ 37.6 µM) | 2 µg/mL (≈ 9.65 µM) | 7.8 µg/mL (≈ 37.6 µM) | 7.8 µg/mL (≈ 37.6 µM) | 7.8 µg/mL (≈ 37.6 µM) | 7.8 µg/mL (≈ 37.6 µM) | 7.8 µg/mL (≈ 37.6 µM) | 7.8 µg/mL (≈ 37.6 µM) | 7.8 µg/mL (≈ 37.6 µM) | 3.9 µg/mL (≈ 18.8 µM) | 3.9 µg/mL (≈ 18.8 µM) | 7.8 µg/mL (≈ 37.6 µM) | 15.6 µg/mL (≈ 75.3 µM) | MIC [22]: 7.8 µg/mL (≈ 37.6 µM); MIC [23]: 7.8 µg/mL (≈ 37.6 µM); MIC [24]: 125 µg/mL (≈ 603 µM); MIC [25]: 7.8 µg/mL (≈ 37.6 µM); MIC [26]: 3.9 µg/mL (≈ 18.8 µM); MIC [27]: 7.8 µg/mL (≈ 37.6 µM); MIC [28]: 15.6 µg/mL (≈ 75.3 µM); MIC [29]: > 125 µg/mL; MIC [30]: 7.8 µg/mL (≈ 37.6 µM); MIC [31]: 7.8 µg/mL (≈ 37.6 µM); MIC [32]: 7.8 µg/mL (≈ 37.6 µM); MIC [33]: 15.6 µg/mL (≈ 75.3 µM); MIC [34]: > 125 µg/mL; MIC [35]: 7.8 µg/mL (≈ 37.6 µM); MIC [36]: 7.8 µg/mL (≈ 37.6 µM) |
